Experimental findings from ChEMBL document CHEMBL2331522, “Dibenzocyclooctadiene lignans and norlignans from fruits of Schisandra wilsoniana” (J Nat Prod, 2013) are described below.

A short description of data set [1]: Cytotoxicity against human C8166 cells by MTT assay. Format: cell-based. On the technique in general: Tetrazolium dyes change colour on reduction, which living cells bring about.
A short description of data set [2]: Therapeutic index, ratio of CC50 for human C8166 cells to EC50 for HIV1. It counts as cell-based. Particulars: read-out: Ratio CC50/EC50.
Data set [3] relates to Human immunodeficiency virus 1. The data set is described as follows: Antiviral activity against HIV1 assessed as reduction in virus-induced cytopathogenicity. It counts as functional, organism-based. The gist of the method:
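Test compounds were added to C8166 cells infected with HIV-1 and scored for protection from virus-induced cytopathic effect. The concentration giving 50% protection is reported as EC50.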
In general terms: Protection from cytopathic effect is a common read-out in antiviral testing.

≈ marks a conversion by molar mass, not a printed value.

A word on the CC50: it is the concentration that lowers cell viability or growth by half. Low values mean harm at low concentration, high ones better tolerance by the cells. Usually EC50 stands for the midpoint of the concentration-response curve. In turn, `COc1c2c(cc3c1-c1c(cc4c(c1O)OCO4)[C@H](OC)[C@@H](C)[C@@H](C)C3)OCO2` [MARLIGNAN Q] returned a CC50 in data set [1] of 22.5 µg/mL (≈ 56.2 µM). Also, in data set [2], the selectivity ratio is 5.33. Further, in data set [3], the EC50 is 4.22 µg/mL (≈ 10.5 µM).

Compound `COc1c(O)cc2c(c1OC)-c1c(cc3c(c1OC)OCO3)C[C@H](C)[C@H](C)[C@H]2O` [MARLIGNAN O] displayed a CC50 in data set [1] of 70.6 µg/mL (≈ 175 µM). In data set [2], the selectivity ratio is 12.1. In data set [3], the EC50 turned out to be 5.84 µg/mL (≈ 14.5 µM).

The compound `COc1cc2c(c(OC)c1O)-c1c(cc(OC)c(OC)c1OC)C[C@H](C)[C@H](C)[C@H]2O` [MARLIGNAN M] showed a CC50 in data set [1] of 32.1 µg/mL (≈ 76.7 µM). In addition, the selectivity ratio in data set [2] came out at 9.39. Also, in data set [3], the EC50 turned out to be 3.42 µg/mL (≈ 8.17 µM).

Turning to `COc1cc2c(c(O)c1OC)-c1c(cc(OC)c(OC)c1O)[C@H](O)[C@@H](C)[C@@H](C)C2` [MARLIGNAN N], it took 47.4 µg/mL (≈ 117 µM) to reach half-maximal cytotoxicity in data set [1] (CC50). Further, the selectivity ratio in data set [2] was 7.67. Besides, the EC50 in data set [3] worked out at 6.18 µg/mL (≈ 15.3 µM).

Compound `COc1cc2c(c(OC)c1OC)-c1c(cc3c(c1O)OCO3)[C@H](OC)[C@@H](C)[C@@H](C)C2` [MARLIGNAN S] had a CC50 in data set [1] of 42.8 µg/mL (≈ 103 µM). In data set [2], the selectivity ratio stood at 10.3. In data set [3], the EC50 amounted to 4.14 µg/mL (≈ 9.94 µM).

The compound `COc1c2c(cc3c1-c1c(cc4c(c1O)OCO4)C[C@H](C)[C@H](C)[C@H]3OC)OCO2` [MARLIGNAN P] returned a CC50 in data set [1] of 74.6 µg/mL (≈ 186 µM). Besides, the selectivity ratio in data set [2] was 23.5. In addition, the EC50 in data set [3] amounted to 3.18 µg/mL (≈ 7.94 µM).

In data set [1], `Cc1cn([C@H]2C[C@H](N=[N+]=[N-])[C@@H](CO)O2)c(=O)[nH]c1=O` [ZIDOVUDINE] yielded a CC50 greater than 200 µg/mL. Also, the selectivity ratio in data set [2] was greater than 46500. Moreover, the EC50 in data set [3] was found to be 0.0043 µg/mL (≈ 0.0161 µM).

Compound `COc1ccc(C(c2ccc(OC)c(O)c2)[C@H](C(=O)O)C(CO)CO)cc1O` [MARLPHENOL E] displayed a CC50 in data set [1] of 73.5 µg/mL (≈ 187 µM). For the same compound, the selectivity ratio in data set [2] worked out at 21.2. In data set [3], the EC50 came to 3.47 µg/mL (≈ 8.84 µM).

The compound `COc1ccc([C@@H](c2ccc3c(c2)OCO3)[C@H](C(=O)O)C(CO)CO)cc1O` [MARLPHENOL F] showed a CC50 in data set [1] of 82.1 µg/mL (≈ 210 µM). Moreover, the selectivity ratio in data set [2] amounted to 27.6. Moreover, in data set [3], the EC50 was 2.97 µg/mL (≈ 7.61 µM).

The compound `COc1cc(C(O)C(C(=O)O)C(CO)CO)cc(O)c1OC` (stereo unspecified) [MARPHENOL D] had a CC50 in data set [1] of 93.8 µg/mL (≈ 297 µM). In addition, in data set [2], the selectivity ratio was determined as 29.1. The EC50 in data set [3] was 3.22 µg/mL (≈ 10.2 µM).

The compound `COc1cc2c(c(O)c1OC)-c1c(cc3c(c1OC)OCO3)[C@H](OC)[C@@H](C)[C@@H](C)C2` [MARLIGNAN R] came in with a CC50 in data set [1] of 36.7 µg/mL (≈ 88.1 µM). In addition, the selectivity ratio in data set [2] worked out at 9.48. In data set [3], the EC50 stood at 3.87 µg/mL (≈ 9.29 µM).

`COc1cc(C(O)C(C(=O)O)C(CO)CO)ccc1O` (stereo unspecified) [MARPHENOL C] returned a CC50 in data set [1] of 84.5 µg/mL (≈ 295 µM). In data set [2], the selectivity ratio worked out at 26.9. Further, the EC50 in data set [3] came out at 3.14 µg/mL (≈ 11 µM).
